The values below come from PMC5935105 (Analytical biochemistry, 2018).

Test [1] concerns the target SOS-catalyzed nucleotide exchange on RAS (SOScat, K-RAS G12D) (Homo sapiens, UniProt Q07889). In words: SOS-catalyzed nucleotide exchange assay using BODIPY-GDP-loaded RAS. The format is biochemical. The following applies: average of the two values of Table 1; 100 μM compound; normalized to API. Put shortly:
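SOScat (residues 564–1049) with BODIPY-GDP-loaded RAS in 25 mM Tris pH 7.5, 50 mM NaCl, 1 mM MgCl2. Compound added at 10 s and unlabeled GTP at 120 s; fluorescence loss followed for 30 min. Rates come from single-exponential decay fits, normalized between SOS-catalyzed exchange without compound (0) and the maximal rate from the control compound on each plate (100).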

In test [2] the test system is phospho ERK1/2 T202/Y204 levels in HeLa cells. In words: phospho ERK1/2 T202/Y204 levels in HeLa cells. The format is cell-based. The following applies: 30 minutes; for phospho ERK levels at higher concentrations: higher concentrations (up to 200 μM); for phospho ERK levels at lower concentrations: lower concentrations of compound.
Test [3] relates to RAS-GTP levels in HeLa cells. In words: RAS-GTP levels in HeLa cells. The format is cell-based. The following applies: 30 minutes, up to 200 μM compound.

`N[C@@H](Cc1c[nH]c2ccccc12)C(=O)NC1CCN(Cc2c[nH]c3ccc(Cl)cc23)CC1` [API, (S)-2-amino-N-(1-((5-chloro-1H-indol-3-yl)methyl)piperidin-4-yl)-3-(1H-indol-3-yl)propanamide, reference compound]: the “Average Relative Rate of Nucleotide Exchange at 100 μM” value in test [1] was found to be 100%. In addition, in test [2], the “phospho ERK levels at higher concentrations” value was “inhibition of phospho ERK levels was observed” and the “phospho ERK levels at lower concentrations” value is listed as “induction of phospho ERK levels”. The “RAS-GTP levels relative to DMSO control” value in test [3] is listed as “increase in RAS-GTP levels was observed”.
For the molecule `CCCN1CCC(NCCC(c2ccccc2)c2ccccc2)CC1` [Compound 4, N-(3,3-diphenylpropyl)-1-propylpiperidin-4-amine], the “Average Relative Rate of Nucleotide Exchange at 100 μM” value in test [1] is given as 50.9%. The “RAS-GTP levels relative to DMSO control” value in test [3] is “did not cause an increase in RAS-GTP levels”.
As for `c1ccc(C(CCNC2CCNCC2)c2ccccc2)cc1` [Compound 4a, N-(3,3-diphenylpropyl)piperidin-4-amine], the “Average Relative Rate of Nucleotide Exchange at 100 μM” value in test [1] was found to be 69.1%. In test [2], the “phospho ERK levels at higher concentrations” value is given as “inhibition of phospho ERK levels was observed” and the “phospho ERK levels at lower concentrations” value is “induction of phospho ERK levels”. The “RAS-GTP levels relative to DMSO control” value in test [3] is listed as “increase in RAS-GTP levels was observed”.
